PMC10441411 (bioRxiv, 2023)
pKd: −log10 of the molar value. Each block holds one molecule with its values, some of them ahead of it. Peptide text beside a SMILES is read from it. * marks the point of attachment. Cbz = O=C(OCc1ccccc1)*

Key:
NR4A1 [1] = target: NR4A1 (Homo sapiens, UniProt P22736); assay: NR4A1 degradation in human cell lines by immunoblotting; assay type: cell-based; conditions: CHL-1 cells
Method in brief: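 CHL-1 and A375 human melanoma cells were grown in DMEM with 10% FBS and penicillin/streptomycin. Screening used 250 nM test compound for 16 h, read by immunoblot plus densitometry (n=2). A 16 h dose series gave the 50% degradation concentration. For pathway tests, CHL-1 were pretreated 10 min with 0.5 μM MG132 or 10 μM VHL 032, then exposed 16 h to DMSO or 500 nM. Lysates were made in RIPA with DTT.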

[2] = system: MC38 colon adenocarcinoma; assay: MC38 colon cancer syngeneic tumor growth; assay type: in vivo, mouse; conditions: WT mice; 1.8 mg/kg NR-V04 or 0.75 mg/kg celastrol i.p. twice a week from day 7
Method in brief: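 Mouse MC38 or Yummer1.7 cells (5 × 10^5) in PBS injected s.c. into 7–9-week-old WT or NSG hosts. Dosing started day 7 once tumors were palpable: test compound 1.8 mg/kg i.p. twice weekly, with celastrol 0.75 mg/kg (1.67 μmol/kg) in MC38 only. Vehicle was 50% phosal PG/45% miglyol 810N/5% polysorbate 80. Tumors were grown to 2 cm diameter endpoint.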

B16F10 melanoma = B16F10 melanoma syngeneic tumor growth; assay type: in vivo, mouse; conditions: WT mice; 1.8 mg/kg NR-V04 or 0.75 mg/kg celastrol i.p. twice a week from day 7
NR4A1 [3] = conditions: read-out: binding affinity of celastrol to NR4A1 (Kd); cited from earlier work
NR4A1 mRNA = NR4A1 mRNA by qPCR in CHL-1 cells; assay type: cell-based, human; conditions: 500 nM, time course, ACTB control

NR4A1 (Homo sapiens, UniProt P22736), sequence (P22736 whole entry): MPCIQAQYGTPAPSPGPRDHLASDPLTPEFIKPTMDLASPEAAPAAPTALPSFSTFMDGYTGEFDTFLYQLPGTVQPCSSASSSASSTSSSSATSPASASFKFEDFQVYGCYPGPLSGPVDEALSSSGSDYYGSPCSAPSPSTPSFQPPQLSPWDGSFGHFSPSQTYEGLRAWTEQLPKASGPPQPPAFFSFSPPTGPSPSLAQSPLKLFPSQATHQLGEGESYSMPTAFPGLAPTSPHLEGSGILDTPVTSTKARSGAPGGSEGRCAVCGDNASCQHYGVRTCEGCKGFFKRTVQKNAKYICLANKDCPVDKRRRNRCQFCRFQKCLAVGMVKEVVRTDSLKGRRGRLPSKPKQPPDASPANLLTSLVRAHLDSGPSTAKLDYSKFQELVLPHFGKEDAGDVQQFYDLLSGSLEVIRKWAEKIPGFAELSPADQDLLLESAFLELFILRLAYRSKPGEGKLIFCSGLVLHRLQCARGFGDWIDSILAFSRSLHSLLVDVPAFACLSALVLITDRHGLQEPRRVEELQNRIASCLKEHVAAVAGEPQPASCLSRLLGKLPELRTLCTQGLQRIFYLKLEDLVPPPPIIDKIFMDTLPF

- effect of pretreatment on NR-V04-reduced NR4A1 protein level (NR4A1 [1]; 0.5 μM MG132 10 minutes, then 500 nM NR-V04 16 hours): effectively rescued
SMILES: CC(C)C[C@@H](C=O)NC(=O)[C@H](CC(C)C)NC(=O)[C@H](CC(C)C)NC(=O)OCc1ccccc1 [MG132] (Cbz-Leu-Leu-Leu-aldehyde)

SMILES: CC1=C(O)C(=O)C=C2C1=CC=C1[C@@]2(C)CC[C@@]2(C)[C@@H]3C[C@](C)(C(=O)O)CC[C@]3(C)CC[C@]12C [celastrol]
- NR4A1 protein level, initial screening (NR4A1 [1]; 250 nM, 16 hours, immunoblotting and densitometry): did not alter
- NR4A1 protein level (NR4A1 [1]; 16 hours, dose series): did not change
- tumor growth, MC38 model [2]: failed to inhibit tumor growth
- tumor growth, B16F10 melanoma (B16F10 melanoma): increased growth
- pKd (NR4A1 [3]): 6.54
- NR4A1 mRNA level (NR4A1 mRNA): increase in NR4A1 mRNA levels after 2 hrs

- effect of pretreatment on NR-V04-induced degradation of NR4A1 (NR4A1 [1]; 10 μM VHL 032 10 minutes, then 500 nM NR-V04 16 hours): prevented
SMILES: CC(=O)N[C@H](C(=O)N1C[C@H](O)C[C@H]1C(=O)NCc1ccc(-c2scnc2C)cc1)C(C)(C)C [VHL-032]
